ChEMBL document CHEMBL5260824, “9-Deazapurines as Broad-Spectrum Inhibitors of the ABC Transport Proteins P-Glycoprotein, Multidrug Resistance-Associated Protein 1, and Breast Cancer Resistance Protein” (J Med Chem, 2017)

What was measured:
[1] = target: ATP-dependent translocase ABCB1 (Homo sapiens, UniProt P08183); assay: Inhibition of P-gp (unknown origin) incubated for 30 mins by calcein AM analysis
How it was run: (§1)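 A2780/ADR cells (doxorubicin-selected, P-gp overexpressing), about 30,000 per well in Krebs-HEPES buffer pH 7.4, incubated 30 min at 37 °C with compound (100 nM–100 µM added solutions). Calcein AM (3.125 µM solution added) then fluorescence read every 60 s at 37 °C, ex 485/em 520 nm; slope over minutes 5–30 plotted vs log concentration. Cyclosporine A 10 µM = 100% inhibition, buffer = 0%.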

[2] = target: Multidrug resistance-associated protein 1 (Homo sapiens, UniProt P33527); assay: Inhibition of MRP1 in human NCI-H69AR cells incubated for 180 mins in presence of daunorubicin by flow cytometry analysis; type: cell-based
Sequence of Multidrug resistance-associated protein 1 (P33527 whole entry): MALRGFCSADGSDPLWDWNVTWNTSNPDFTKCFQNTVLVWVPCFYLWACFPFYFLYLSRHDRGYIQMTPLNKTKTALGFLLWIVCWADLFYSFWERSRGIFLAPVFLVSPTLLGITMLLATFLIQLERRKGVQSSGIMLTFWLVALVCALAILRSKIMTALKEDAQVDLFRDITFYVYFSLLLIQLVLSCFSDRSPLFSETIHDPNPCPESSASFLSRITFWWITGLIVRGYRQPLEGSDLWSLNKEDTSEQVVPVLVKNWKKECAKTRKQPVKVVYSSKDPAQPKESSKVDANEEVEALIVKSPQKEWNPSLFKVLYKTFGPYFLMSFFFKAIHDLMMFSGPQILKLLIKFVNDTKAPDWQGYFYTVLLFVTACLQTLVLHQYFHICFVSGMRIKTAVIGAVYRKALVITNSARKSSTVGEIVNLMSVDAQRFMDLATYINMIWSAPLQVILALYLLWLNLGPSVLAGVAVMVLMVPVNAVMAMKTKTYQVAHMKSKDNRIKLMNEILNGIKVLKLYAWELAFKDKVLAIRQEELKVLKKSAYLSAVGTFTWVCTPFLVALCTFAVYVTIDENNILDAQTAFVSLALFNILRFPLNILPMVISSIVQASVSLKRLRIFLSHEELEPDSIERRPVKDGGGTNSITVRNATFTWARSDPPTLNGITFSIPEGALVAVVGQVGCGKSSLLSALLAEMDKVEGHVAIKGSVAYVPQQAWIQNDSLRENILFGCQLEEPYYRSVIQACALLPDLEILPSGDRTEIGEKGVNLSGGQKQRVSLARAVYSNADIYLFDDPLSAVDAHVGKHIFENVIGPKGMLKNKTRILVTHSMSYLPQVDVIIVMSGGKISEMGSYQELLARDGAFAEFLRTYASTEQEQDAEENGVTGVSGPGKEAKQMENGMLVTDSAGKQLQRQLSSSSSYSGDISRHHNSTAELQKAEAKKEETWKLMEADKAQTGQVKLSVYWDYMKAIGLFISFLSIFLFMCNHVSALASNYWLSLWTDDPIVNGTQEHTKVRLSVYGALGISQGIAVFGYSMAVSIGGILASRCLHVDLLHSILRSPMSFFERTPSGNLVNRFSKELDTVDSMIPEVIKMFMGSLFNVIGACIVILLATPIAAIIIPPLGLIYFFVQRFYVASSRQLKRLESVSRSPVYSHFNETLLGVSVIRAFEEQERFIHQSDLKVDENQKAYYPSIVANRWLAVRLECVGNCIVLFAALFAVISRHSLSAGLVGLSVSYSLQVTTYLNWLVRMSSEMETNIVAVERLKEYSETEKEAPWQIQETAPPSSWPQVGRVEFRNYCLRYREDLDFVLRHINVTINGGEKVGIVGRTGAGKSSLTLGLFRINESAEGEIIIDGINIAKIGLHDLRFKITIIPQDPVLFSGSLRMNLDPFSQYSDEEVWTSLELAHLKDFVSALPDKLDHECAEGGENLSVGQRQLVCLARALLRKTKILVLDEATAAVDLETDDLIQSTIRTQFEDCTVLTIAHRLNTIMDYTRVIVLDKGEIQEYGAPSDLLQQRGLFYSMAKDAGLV
How it was run: (§2)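 H69AR cells (doxorubicin-selected small cell lung cancer, RPMI-1640/20% FBS), about 60,000 per well, preincubated 15 min with compound (100 nM–100 µM added solutions, in unsupplemented medium), then daunorubicin (30 µM solution added); steady state after 180 min, 37 °C, 5% CO2. Cells resuspended; flow cytometry, 488 nm excitation, FL3 (≥670 nm). Reference inhibitor 75 at 10 µM = 100%; Imax relative to it.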

[3] = target: MRP1 (Homo sapiens, UniProt P33527); assay: Inhibition of MRP1 in human NCI-H69AR cells at 10 uM incubated for 180 mins in presence of daunorubicin by flow cytometry analysis relative to control; type: cell-based; settings: probe daunorubicin; how it was run: as §2
Sequence of MRP1 (P33527 whole entry): as above

[4] = target: T1, BCRP (ABCG2) (Homo sapiens, UniProt Q9UNQ0); assay: Inhibition of BCRP (unknown origin) expressed in dog MDCK-II cells at 10 uM using pheophorbide A as substrate preincubated for 20 mins followed by substrate addition and measured after 120 mins by flow cytometry analysis relative to control; type: cell-based; settings: probe pheophorbide A
T1 sequence (Q9UNQ0 whole entry): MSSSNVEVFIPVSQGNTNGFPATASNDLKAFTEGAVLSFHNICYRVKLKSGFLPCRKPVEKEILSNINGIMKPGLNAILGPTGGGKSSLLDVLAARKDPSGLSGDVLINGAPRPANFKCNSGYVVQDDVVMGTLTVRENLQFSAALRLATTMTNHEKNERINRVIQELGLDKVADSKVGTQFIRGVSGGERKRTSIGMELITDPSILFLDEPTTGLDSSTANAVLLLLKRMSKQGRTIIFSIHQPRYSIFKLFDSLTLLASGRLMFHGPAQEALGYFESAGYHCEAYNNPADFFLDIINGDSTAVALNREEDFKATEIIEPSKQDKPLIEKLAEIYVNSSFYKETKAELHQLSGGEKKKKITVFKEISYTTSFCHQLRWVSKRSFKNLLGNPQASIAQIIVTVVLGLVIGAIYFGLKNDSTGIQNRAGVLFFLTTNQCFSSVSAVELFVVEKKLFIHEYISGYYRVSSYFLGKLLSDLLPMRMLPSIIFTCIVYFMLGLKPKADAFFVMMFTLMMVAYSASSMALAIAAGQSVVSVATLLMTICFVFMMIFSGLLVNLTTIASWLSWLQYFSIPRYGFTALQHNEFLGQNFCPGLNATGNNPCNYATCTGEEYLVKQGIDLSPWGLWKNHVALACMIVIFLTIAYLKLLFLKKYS
How it was run: (§3)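 MDCK II cells transfected with human wild-type BCRP cDNA C-terminally fused to GFP, grown in DMEM/10% FBS. About 45,000 cells per well preincubated 20 min at 37 °C, 5% CO2 with compound (100 nM–100 µM added solutions), then pheophorbide A (5 µM solution added) for 120 min to steady state. Resuspended; flow cytometry, 488 nm excitation, FL3 (≥670 nm); GFP in FL1. Reference inhibitor 24 at 10 µM = 100%.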

[5] = target: T2, Broad substrate specificity ATP-binding cassette transporter ABCG2 (Homo sapiens, UniProt Q9UNQ0); assay: Inhibition of BCRP (unknown origin) expressed in dog MDCK-II cells using pheophorbide A as substrate preincubated for 20 mins followed by substrate addition and measured after 120 mins by flow cytometry analysis; type: cell-based; how it was run: as §3
T2 sequence (Q9UNQ0 whole entry): T1 sequence (Q9UNQ0 whole entry)

[6] = target: P-gp (ABCB1) (Homo sapiens, UniProt P08183); assay: Inhibition of P-gp (unknown origin) at 10 uM incubated for 30 mins by calcein AM analysis relative to control; settings: probe calcein AM; how it was run: as §1
Sequence of P-gp (ABCB1) (P08183 whole entry): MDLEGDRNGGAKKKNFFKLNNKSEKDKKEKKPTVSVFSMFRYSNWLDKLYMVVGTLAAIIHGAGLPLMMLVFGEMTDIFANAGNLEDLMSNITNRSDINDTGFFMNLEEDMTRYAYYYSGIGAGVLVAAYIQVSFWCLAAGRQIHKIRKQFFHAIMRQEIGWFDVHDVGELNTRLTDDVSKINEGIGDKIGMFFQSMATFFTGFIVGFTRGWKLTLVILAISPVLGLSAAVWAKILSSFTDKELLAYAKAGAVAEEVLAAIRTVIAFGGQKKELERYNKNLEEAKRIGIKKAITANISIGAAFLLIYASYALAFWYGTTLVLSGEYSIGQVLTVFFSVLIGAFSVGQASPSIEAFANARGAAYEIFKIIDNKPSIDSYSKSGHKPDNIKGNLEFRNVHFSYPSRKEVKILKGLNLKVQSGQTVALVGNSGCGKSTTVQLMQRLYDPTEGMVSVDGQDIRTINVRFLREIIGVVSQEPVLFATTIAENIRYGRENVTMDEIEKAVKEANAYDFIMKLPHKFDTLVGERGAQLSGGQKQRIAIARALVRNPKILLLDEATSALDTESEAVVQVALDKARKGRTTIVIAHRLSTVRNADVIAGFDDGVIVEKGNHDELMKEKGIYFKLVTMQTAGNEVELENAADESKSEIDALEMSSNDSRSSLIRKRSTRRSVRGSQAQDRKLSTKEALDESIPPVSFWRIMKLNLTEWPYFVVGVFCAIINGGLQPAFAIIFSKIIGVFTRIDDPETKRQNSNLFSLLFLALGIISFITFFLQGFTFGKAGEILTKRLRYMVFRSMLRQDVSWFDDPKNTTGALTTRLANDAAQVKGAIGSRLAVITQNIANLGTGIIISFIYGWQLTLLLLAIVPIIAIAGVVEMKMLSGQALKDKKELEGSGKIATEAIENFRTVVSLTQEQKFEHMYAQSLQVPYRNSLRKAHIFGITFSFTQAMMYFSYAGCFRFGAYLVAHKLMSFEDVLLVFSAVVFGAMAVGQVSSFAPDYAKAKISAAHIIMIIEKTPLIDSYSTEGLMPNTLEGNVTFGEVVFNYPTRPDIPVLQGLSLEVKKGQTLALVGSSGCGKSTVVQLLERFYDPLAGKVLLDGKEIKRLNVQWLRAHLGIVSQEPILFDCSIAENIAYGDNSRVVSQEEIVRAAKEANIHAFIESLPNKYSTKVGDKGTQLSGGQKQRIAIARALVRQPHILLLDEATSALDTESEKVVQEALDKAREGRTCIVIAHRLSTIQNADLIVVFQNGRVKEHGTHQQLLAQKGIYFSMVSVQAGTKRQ

Sequence of ATP-dependent translocase ABCB1 (P08183 whole entry): as above

## N#Cc1c2n(c3c(N4CCN(CCc5ccccc5)CC4)ncnc13)CCCC2
[1]
  IC50: 9.63 µM

## CCn1cc(C#N)c2ncnc(N3CCN(CCc4c[nH]c5ccccc45)CC3)c21
[2]
  IC50: 0.855 µM
[3]
  inhibition at 3 h, 10 µM: > 25%
[4]
  inhibition at 2 h, 10 µM: > 25%
[5]
  IC50: 13.8 µM

## N#Cc1c2n(c3c(N4CCN(CCc5ccncc5)CC4)ncnc13)CCCCC2
[2]
  IC50: 1.14 µM
[3]
  inhibition at 3 h, 10 µM: 25%
[6]
  inhibition at 0.5 h, 10 µM: > 25%
[4]
  inhibition at 2 h, 10 µM: > 25%
[5]
  IC50: 12.4 µM

## CCOc1ccc(-n2cc(C#N)c3ncnc(N4CCN(CCc5ccccc5)CC4)c32)cc1
[2]
  IC50: 1.32 µM
[3]
  inhibition at 3 h, 10 µM: > 25%
[6]
  inhibition at 0.5 h, 10 µM: > 25%
[4]
  inhibition at 2 h, 10 µM: > 25%

## N#Cc1cn(-c2ccccc2)c2c(N3CCN(CCc4c[nH]c5ccccc45)CC3)ncnc12
[2]
  IC50: 0.328 µM
[1]
  IC50: 1.28 µM
[3]
  inhibition at 3 h, 10 µM: > 25%
[6]
  inhibition at 0.5 h, 10 µM: > 25%
[4]
  inhibition at 2 h, 10 µM: > 25%

## N#Cc1c2n(c3c(N4CCN(c5ccccn5)CC4)ncnc13)CCCC2
[2]
  IC50: 1.02 µM
[3]
  inhibition at 3 h, 10 µM: 25%
[6]
  inhibition at 0.5 h, 10 µM: > 25%
[4]
  inhibition at 2 h, 10 µM: > 25%
[5]
  IC50: 4.86 µM

## CCOc1ccc(-n2cc(C#N)c3ncnc(N4CCN(Cc5ccccc5)CC4)c32)cc1
[2]
  IC50: 0.859 µM
[1]
  IC50: 7.29 µM
[3]
  inhibition at 3 h, 10 µM: > 25%
[6]
  inhibition at 0.5 h, 10 µM: > 25%
[4]
  inhibition at 2 h, 10 µM: > 25%

## N#Cc1cn(Cc2ccccc2)c2c(N3CCN(CCc4c[nH]c5ccccc45)CC3)ncnc12
[2]
  IC50: 0.405 µM
[1]
  IC50: 4.48 µM
[3]
  inhibition at 3 h, 10 µM: > 25%
[6]
  inhibition at 0.5 h, 10 µM: > 25%
[4]
  inhibition at 2 h, 10 µM: > 25%
[5]
  IC50: 4.07 µM

## N#Cc1c2n(c3c(NCCc4c[nH]c5ccccc45)ncnc13)CCCC2
[2]
  IC50: 0.957 µM
[3]
  inhibition at 3 h, 10 µM: 25%
[6]
  inhibition at 0.5 h, 10 µM: > 25%
[4]
  inhibition at 2 h, 10 µM: > 25%

## CCCn1cc(C#N)c2ncnc(N3CCN(CCc4c[nH]c5ccccc45)CC3)c21
[2]
  IC50: 0.468 µM
[3]
  inhibition at 3 h, 10 µM: > 25%

## N#Cc1c2n(c3c(N4CCN(CCc5ccncc5)CC4)ncnc13)CCCC2
[2]
  IC50: 0.672 µM
[3]
  inhibition at 3 h, 10 µM: 25%
[6]
  inhibition at 0.5 h, 10 µM: > 25%
[4]
  inhibition at 2 h, 10 µM: > 25%
[5]
  IC50: 27.8 µM

## N#Cc1c2n(c3c(N4CCN(C(=O)c5ccco5)CC4)ncnc13)CCCCC2
[2]
  IC50: 1.01 µM
[3]
  inhibition at 3 h, 10 µM: > 25%
[6]
  inhibition at 0.5 h, 10 µM: > 25%
[4]
  inhibition at 2 h, 10 µM: > 25%
[5]
  IC50: 12.9 µM

## N#Cc1cn(CCc2ccccc2)c2c(N3CCN(Cc4ccc5c(c4)OCO5)CC3)ncnc12
[2]
  IC50: 1.8 µM
[3]
  inhibition at 3 h, 10 µM: > 25%
[6]
  inhibition at 0.5 h, 10 µM: > 25%
[4]
  inhibition at 2 h, 10 µM: > 25%

## Cn1cc(C#N)c2ncnc(N3CCN(CCc4c[nH]c5ccccc45)CC3)c21
[2]
  IC50: 0.337 µM
[3]
  inhibition at 3 h, 10 µM: > 25%

## N#Cc1c2n(c3c(N4CCN(c5ccccn5)CC4)ncnc13)CCCCC2
[3]
  inhibition at 3 h, 10 µM: 25%
[6]
  inhibition at 0.5 h, 10 µM: > 25%
[4]
  inhibition at 2 h, 10 µM: > 25%

## N#Cc1c2n(c3c(N4CCN(CCc5c[nH]c6ccccc56)CC4)ncnc13)CCCCC2
[2]
  IC50: 0.289 µM
[1]
  IC50: 1.71 µM
[3]
  inhibition at 3 h, 10 µM: 25%
[6]
  inhibition at 0.5 h, 10 µM: > 25%
[4]
  inhibition at 2 h, 10 µM: > 25%

## N#Cc1c2n(c3c(N4CCN(C(=O)c5ccco5)CC4)ncnc13)CCCC2
[2]
  IC50: 0.883 µM
[3]
  inhibition at 3 h, 10 µM: > 25%
[6]
  inhibition at 0.5 h, 10 µM: > 25%
[4]
  inhibition at 2 h, 10 µM: > 25%
[5]
  IC50: 29.5 µM

## COc1ccccc1-n1cc(C#N)c2ncnc(N3CCN(CCc4ccccc4)CC3)c21
[2]
  IC50: 0.638 µM
[3]
  inhibition at 3 h, 10 µM: > 25%
[6]
  inhibition at 0.5 h, 10 µM: > 25%
[4]
  inhibition at 2 h, 10 µM: > 25%

## N#Cc1cn(-c2ccccc2)c2c(N3CCN(Cc4ccc5c(c4)OCO5)CC3)ncnc12
[2]
  IC50: 0.751 µM
[3]
  inhibition at 3 h, 10 µM: > 25%
[6]
  inhibition at 0.5 h, 10 µM: > 25%
[4]
  inhibition at 2 h, 10 µM: > 25%

## N#Cc1cn(C2CC2)c2c(N3CCN(CCc4c[nH]c5ccccc45)CC3)ncnc12
[2]
  IC50: 0.316 µM
[1]
  IC50: 3.85 µM
[3]
  inhibition at 3 h, 10 µM: > 25%
[6]
  inhibition at 0.5 h, 10 µM: > 25%
[4]
  inhibition at 2 h, 10 µM: > 25%
[5]
  IC50: 18.9 µM
